Measurements taken from BindingDB's records for doi:10.1016/j.bmc.2012.05.040 (Imperial College, 2012).

Legend:
[1] = biological target: T1, M-phase inducer phosphatase 1 (Homo sapiens, UniProt P30304); experiment: Inhibition of N-terminal His-tagged Cdc25a catalytic domain expressed in Escherichia coli BL21(DE3) using 3-O-Methylfluorescein phosphate as substrate by secondary plot analysis
T1 sequence (P30304 whole entry): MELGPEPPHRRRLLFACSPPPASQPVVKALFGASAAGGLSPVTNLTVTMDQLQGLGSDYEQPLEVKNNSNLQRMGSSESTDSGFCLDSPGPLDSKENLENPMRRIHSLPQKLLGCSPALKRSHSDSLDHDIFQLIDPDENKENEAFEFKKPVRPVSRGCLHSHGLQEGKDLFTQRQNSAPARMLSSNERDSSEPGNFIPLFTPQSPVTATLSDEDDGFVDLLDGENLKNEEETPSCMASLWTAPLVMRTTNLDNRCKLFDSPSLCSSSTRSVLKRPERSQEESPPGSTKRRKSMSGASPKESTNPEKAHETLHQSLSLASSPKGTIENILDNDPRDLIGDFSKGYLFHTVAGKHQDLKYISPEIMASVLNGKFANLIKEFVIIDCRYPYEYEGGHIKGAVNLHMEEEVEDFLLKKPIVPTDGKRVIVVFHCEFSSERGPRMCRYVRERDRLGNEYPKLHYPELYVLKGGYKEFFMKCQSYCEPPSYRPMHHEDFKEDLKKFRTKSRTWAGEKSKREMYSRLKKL
How it was run: (§1)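 Steady-state kinetics of the Cdc25a and Cdc25b catalytic domains with varying OMFP and several arylstibonate concentrations. Run at 20 °C in 100 mM Tris pH 7.4 with 2 mM DTT, after a 10 min RT enzyme–inhibitor preincubation. Fluorescence read at ex 485/em 525 nm. Michaelis–Menten plots give apparent Km and Vmax; secondary plots give Ki.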

[2] = biological target: Phosphatidylinositol 3,4,5-trisphosphate 3-phosphatase and dual-specificity protein phosphatase PTEN (Homo sapiens, UniProt P60484); experiment: Inhibition of human PTEN using 3-O-Methylfluorescein phosphate as substrate incubated for 10 mins prior to substrate addition by fluorometry
How it was run: (§2)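 OMFP phosphatase assay, 20 °C, in 100 mM Tris pH 7.4 with 2 mM DTT. OMFP is taken from a 20 mM DMSO stock and diluted in 1% DMSO. It is used near each enzyme's KM, which is determined beforehand. Enzyme and arylstibonate are preincubated 10 min at RT, then OMFP is added. OMF release is read by fluorescence (ex 485, em 525 nm). Dose-response curves give IC50.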

[3] = biological target: T2, Tyrosine-protein phosphatase non-receptor type 1 (Homo sapiens, UniProt P18031); experiment: Inhibition of PTP1B using 3-O-Methylfluorescein phosphate as substrate incubated for 10 mins prior to substrate addition by fluorometry; how it was run: as §2
T2 sequence (P18031 whole entry): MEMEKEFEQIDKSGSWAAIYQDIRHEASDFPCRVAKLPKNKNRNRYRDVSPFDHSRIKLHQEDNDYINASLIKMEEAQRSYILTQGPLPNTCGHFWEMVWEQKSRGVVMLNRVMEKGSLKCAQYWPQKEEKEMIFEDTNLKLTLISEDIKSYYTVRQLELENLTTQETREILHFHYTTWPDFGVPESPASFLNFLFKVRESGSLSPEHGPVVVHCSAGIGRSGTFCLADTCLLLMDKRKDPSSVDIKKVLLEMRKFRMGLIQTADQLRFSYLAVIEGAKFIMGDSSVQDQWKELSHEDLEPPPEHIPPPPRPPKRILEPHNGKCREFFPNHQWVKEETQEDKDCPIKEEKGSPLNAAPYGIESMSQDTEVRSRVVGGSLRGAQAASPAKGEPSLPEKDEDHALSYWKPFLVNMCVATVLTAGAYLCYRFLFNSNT

[4] = biological target: T3, Dual specificity protein phosphatase 6 (Homo sapiens, UniProt Q16828); experiment: Inhibition of MKP3 using 3-O-Methylfluorescein phosphate as substrate incubated for 10 mins prior to substrate addition by fluorometry; how it was run: as §2
T3 sequence (Q16828 whole entry): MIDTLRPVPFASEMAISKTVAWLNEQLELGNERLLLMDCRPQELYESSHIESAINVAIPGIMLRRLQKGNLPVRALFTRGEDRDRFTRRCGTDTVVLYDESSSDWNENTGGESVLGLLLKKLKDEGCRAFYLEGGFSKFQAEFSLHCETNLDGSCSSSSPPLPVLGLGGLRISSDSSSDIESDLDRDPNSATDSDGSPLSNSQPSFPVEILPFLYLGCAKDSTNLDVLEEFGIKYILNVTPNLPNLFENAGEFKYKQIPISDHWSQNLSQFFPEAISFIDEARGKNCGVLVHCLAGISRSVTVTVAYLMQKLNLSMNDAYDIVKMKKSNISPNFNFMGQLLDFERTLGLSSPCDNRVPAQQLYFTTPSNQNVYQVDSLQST

[5] = biological target: T4, M-phase inducer phosphatase 2 (Homo sapiens, UniProt P30305); experiment: Inhibition of N-terminal His-tagged Cdc25b catalytic domain expressed in Escherichia coli BL21(DE3) using 3-O-Methylfluorescein phosphate as substrate by secondary plot analysis; how it was run: as §1
T4 sequence (P30305 whole entry): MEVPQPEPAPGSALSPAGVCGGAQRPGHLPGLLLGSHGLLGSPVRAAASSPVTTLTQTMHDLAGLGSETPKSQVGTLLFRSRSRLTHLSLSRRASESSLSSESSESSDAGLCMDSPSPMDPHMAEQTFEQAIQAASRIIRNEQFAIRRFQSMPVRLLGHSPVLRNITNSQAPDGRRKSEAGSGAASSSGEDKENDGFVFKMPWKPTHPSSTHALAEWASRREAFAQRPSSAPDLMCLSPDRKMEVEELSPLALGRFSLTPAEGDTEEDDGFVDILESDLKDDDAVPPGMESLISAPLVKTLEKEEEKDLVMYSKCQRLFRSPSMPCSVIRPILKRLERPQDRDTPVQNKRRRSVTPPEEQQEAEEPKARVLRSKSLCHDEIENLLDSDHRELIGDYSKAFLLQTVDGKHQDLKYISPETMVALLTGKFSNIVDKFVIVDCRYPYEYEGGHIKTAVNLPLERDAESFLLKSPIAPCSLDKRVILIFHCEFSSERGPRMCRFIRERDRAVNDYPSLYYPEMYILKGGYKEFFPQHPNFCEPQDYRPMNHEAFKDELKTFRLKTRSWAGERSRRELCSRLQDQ

[6] = biological target: T5, Receptor-type tyrosine-protein phosphatase beta (Homo sapiens, UniProt P23467); experiment: Inhibition of PTP-beta receptor using […] as substrate by colorimetric analysis
[7] = biological target: T4, M-phase inducer phosphatase 2; experiment: Inhibition of N-terminal His-tagged Cdc25b catalytic domain expressed in Escherichia coli BL21(DE3) using 3-O-Methylfluorescein phosphate as substrate incubated for 10 mins prior to substrate addition by fluorometry; how it was run: as §2
[8] = biological target: T6, Phosphatidylglycerophosphatase and protein-tyrosine phosphatase 1 (Homo sapiens, UniProt Q8WUK0); experiment: Inhibition of PTPMT1 using 3-O-Methylfluorescein phosphate as substrate incubated for 10 mins prior to substrate addition by fluorometry; how it was run: as §2
T6 sequence (Q8WUK0 whole entry): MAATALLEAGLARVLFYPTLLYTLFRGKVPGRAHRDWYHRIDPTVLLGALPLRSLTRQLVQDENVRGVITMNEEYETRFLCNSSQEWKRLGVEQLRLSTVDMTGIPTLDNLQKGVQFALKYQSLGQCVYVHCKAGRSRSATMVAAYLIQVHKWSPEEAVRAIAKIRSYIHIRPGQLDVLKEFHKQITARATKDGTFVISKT

[9] = biological target: T5, Receptor-type tyrosine-protein phosphatase beta; experiment: Inhibition of PTP-beta receptor using 3-O-Methylfluorescein phosphate as substrate incubated for 10 mins prior to substrate addition by fluorometry; how it was run: as §2
[10] = biological target: T7, M-phase inducer phosphatase 3 (Homo sapiens, UniProt P30307); experiment: Inhibition of N-terminal His-tagged Cdc25c catalytic domain expressed in Escherichia coli BL21(DE3) using 3-O-Methylfluorescein phosphate as substrate incubated for 10 mins prior to substrate addition by fluorometry; how it was run: as §2
T7 sequence (P30307 whole entry): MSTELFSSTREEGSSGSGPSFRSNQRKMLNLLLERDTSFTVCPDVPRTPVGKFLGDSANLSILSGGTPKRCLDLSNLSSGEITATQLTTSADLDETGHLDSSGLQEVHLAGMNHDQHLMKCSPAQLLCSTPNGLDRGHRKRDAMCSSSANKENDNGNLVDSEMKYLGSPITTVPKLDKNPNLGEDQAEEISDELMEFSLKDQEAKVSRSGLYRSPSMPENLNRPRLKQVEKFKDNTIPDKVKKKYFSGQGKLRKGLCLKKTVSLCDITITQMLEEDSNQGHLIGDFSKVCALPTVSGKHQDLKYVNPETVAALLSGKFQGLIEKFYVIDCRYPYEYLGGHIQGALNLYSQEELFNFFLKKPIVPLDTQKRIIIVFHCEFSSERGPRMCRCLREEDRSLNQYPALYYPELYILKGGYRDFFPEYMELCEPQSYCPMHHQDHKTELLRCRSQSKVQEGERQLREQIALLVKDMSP

[11] = biological target: T1, M-phase inducer phosphatase 1; experiment: Inhibition of N-terminal His-tagged Cdc25a catalytic domain expressed in Escherichia coli BL21(DE3) using 3-O-Methylfluorescein phosphate as substrate incubated for 10 mins prior to substrate addition by fluorometry; how it was run: as §2
[12] = biological target: Dual specificity protein phosphatase 3 (Homo sapiens, UniProt P51452); experiment: Inhibition of human recombinant His-tagged VHR using 3-O-Methylfluorescein phosphate as substrate incubated for 10 mins prior to substrate addition by fluorometry; how it was run: as §2
Sequence of Dual specificity protein phosphatase 3 (P51452 whole entry): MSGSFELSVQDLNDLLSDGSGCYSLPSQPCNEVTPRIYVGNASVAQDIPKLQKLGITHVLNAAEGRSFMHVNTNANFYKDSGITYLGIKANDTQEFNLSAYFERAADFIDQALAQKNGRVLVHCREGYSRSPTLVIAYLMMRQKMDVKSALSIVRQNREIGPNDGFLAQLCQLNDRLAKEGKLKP

T5 sequence (P23467 whole entry, the tested form may be a part): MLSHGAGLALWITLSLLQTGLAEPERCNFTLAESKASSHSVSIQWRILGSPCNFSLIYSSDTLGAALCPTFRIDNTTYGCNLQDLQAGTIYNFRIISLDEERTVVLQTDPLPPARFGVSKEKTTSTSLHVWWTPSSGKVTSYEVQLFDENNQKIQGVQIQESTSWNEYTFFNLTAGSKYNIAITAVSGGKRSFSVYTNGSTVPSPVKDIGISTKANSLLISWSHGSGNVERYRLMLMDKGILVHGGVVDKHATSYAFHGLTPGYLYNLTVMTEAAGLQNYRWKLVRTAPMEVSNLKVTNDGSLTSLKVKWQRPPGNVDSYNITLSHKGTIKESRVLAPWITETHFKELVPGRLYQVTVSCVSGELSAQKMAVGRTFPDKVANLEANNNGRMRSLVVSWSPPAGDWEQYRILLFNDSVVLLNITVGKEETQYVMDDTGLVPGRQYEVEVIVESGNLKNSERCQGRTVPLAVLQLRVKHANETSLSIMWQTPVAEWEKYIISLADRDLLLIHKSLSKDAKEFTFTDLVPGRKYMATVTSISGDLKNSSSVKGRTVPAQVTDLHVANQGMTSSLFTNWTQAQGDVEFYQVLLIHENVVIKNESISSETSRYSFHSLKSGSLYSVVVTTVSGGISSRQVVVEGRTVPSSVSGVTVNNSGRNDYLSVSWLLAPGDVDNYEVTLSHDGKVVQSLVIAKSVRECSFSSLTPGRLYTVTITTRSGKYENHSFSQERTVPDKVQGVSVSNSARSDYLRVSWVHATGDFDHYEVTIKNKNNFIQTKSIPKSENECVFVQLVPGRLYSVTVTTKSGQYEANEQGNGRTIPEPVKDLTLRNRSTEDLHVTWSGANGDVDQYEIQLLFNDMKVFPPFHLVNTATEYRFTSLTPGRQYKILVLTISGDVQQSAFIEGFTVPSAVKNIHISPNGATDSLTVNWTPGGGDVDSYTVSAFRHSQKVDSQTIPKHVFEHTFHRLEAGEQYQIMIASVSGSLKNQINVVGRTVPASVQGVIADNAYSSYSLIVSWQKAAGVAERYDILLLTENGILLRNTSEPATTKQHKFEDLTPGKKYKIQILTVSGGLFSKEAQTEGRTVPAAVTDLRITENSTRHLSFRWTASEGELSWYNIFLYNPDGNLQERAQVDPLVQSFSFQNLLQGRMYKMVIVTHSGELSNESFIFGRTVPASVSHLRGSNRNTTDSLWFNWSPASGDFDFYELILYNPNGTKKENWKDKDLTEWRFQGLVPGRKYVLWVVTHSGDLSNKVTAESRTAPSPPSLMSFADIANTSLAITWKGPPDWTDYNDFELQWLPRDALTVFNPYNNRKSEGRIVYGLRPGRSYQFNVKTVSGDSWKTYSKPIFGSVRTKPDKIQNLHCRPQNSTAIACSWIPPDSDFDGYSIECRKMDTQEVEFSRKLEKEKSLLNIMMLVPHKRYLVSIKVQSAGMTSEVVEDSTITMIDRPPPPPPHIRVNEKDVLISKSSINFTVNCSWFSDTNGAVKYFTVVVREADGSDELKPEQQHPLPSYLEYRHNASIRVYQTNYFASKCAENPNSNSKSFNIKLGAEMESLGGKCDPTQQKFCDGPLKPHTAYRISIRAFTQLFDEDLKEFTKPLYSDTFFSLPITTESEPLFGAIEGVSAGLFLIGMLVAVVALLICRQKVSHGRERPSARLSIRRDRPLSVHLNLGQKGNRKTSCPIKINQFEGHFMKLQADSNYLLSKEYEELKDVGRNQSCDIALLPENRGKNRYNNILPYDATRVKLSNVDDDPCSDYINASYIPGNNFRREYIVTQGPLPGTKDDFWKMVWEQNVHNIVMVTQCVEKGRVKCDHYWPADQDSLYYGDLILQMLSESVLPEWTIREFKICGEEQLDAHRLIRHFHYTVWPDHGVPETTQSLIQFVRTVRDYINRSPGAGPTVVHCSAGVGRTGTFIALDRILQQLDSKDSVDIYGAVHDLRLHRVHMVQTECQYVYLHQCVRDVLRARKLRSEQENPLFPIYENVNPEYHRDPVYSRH
Sequence of Phosphatidylinositol 3,4,5-trisphosphate 3-phosphatase and dual-specificity protein phosphatase PTEN (P60484 whole entry): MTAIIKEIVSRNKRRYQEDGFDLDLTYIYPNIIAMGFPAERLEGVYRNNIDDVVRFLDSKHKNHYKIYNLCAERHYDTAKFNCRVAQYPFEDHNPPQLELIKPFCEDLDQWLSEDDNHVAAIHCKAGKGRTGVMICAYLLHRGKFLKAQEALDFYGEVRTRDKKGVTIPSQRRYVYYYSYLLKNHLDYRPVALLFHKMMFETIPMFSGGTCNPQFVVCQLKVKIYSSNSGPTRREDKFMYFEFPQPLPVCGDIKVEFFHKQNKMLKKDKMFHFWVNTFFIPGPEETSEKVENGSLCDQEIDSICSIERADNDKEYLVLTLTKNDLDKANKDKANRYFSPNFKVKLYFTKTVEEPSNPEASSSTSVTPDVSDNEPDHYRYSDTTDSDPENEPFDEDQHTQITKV

SMILES | Ki [1] [µM] | IC50 [2] [µM] | IC50 [3] [µM] | IC50 [4] [µM] | Ki [5] [µM] | IC50 [6] [µM] | IC50 [7] [µM] | IC50 [8] [µM] | IC50 [9] [µM] | IC50 [10] [µM] | IC50 [11] [µM] | IC50 [12] [µM]
O=C(O)CCc1ccc[c]([Sb](=[O])([OH])[OH])c1 | 1.7 | 8.87 | > 100 | > 100 | 4.7 | 0.1 | 5.67 | 13.4 | 1.62 | > 100 | 3.15 | > 100
O=C(O)/C=C/c1ccc[c]([Sb](=[O])([OH])[OH])c1 [(2E)-3-{3-[dihydroxy(oxo)--stibanyl]phenyl}prop-2-enoic acid] | 0.072 | 10 | 7.93 | > 10 | 0.369 | 0.1 | 0.6 | 1.62 | 0.77 | > 10 | 0.11 | > 10
